Measured values published in ChEMBL document CHEMBL4017499, “The Discovery of Novel Antimalarial Aminoxadiazoles as a Promising Nonendoperoxide Scaffold” (J Med Chem, 2017).
Converted amounts (≈) assume the structure as drawn. The source made the active and inactive calls. The rule behind the calls is not given here.

Experiments:
Plasmodium falciparum [1] = experiment: Antiplasmodial activity against Plasmodium falciparum 3D7A infected in red blood cells preincubated for 24 hrs followed by [3H]-hypoxanthine addition measured after 24 hrs by scintillation counting; format: functional, cell-based
How it was run: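 Whole-cell growth assay on sensitive P. falciparum strain 3D7A by [3H]hypoxanthine incorporation; two or three independent biological replicates per value.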

[2] = Solubility of the compound in fasted state stimulated intestinal fluid at pH 6.5 by HPLC analysis; format: physicochemical; details: fasted state simulated intestinal fluid
How it was run: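 Solubility measured in fasted state simulated intestinal fluid, pH 6.5.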

Plasmodium falciparum [3] = experiment: Antimalarial activity against Plasmodium falciparum 3D7 0087/N9 infected in SCID mouse assessed as reduction in parasitemia at 67 mg/kg, po administered 3 days post infection dosed once a day for four consecutive days measured 7 days post dose; format: functional, organism-based
How it was run: (§1)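 SCID mice engrafted with human parasite P. falciparum Pf 3D70087/N9; oral dosing started 3 days after infection, once daily for four consecutive days; parasitemia compared with untreated controls.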

Liver = experiment: Intrinsic clearance in human liver microsomes at 0.5 uM up to 45 mins in presence of NADPH by HPLC-MS/MS analysis; format: ADME, microsome; details: 0.75 h
Plasma [4] = experiment: Drug level in Swiss CD1 mouse plasma treated with 5-(3-(Pyridin-3-yl)-5-(trifluoromethyl)phenyl)-N-(4-(pyrrolidin-1-ylmethyl)phenyl)-1,3,4-oxadiazol-2-amine at 500 mg/kg, po by HPLC analysis; format: ADME, organism-based; details: in vivo
How it was run: (§2)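 Mice given high oral doses (250/300 and 500 mg/kg); plasma analysed by HPLC for parent compound and breakdown products, expressed as percentage levels.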

Plasmodium falciparum [5] = experiment: Antimalarial activity against Plasmodium falciparum 3D7 0087/N9 infected in po dosed SCID mouse assessed as reduction in parasitemia administered 3 days post infection dosed once a day for four consecutive days measured after 7 days; format: functional; details: 3D7 0087/N9, po; how it was run: as §1
[6] = Oral bioavailability in CD1 mouse at 10 mg/kg measured up to 24 hrs post dose by LC-MS/MS analysis; format: ADME, organism-based; details: in vivo
How it was run: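 Oral bioavailability in mouse after a single oral dose of 10 mg/kg.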

[7] = Clearance in CD1 mouse at 1 mg/kg, iv measured up to 24 hrs post dose by LC-MS/MS analysis; format: ADME, organism-based; details: CD1, mouse, in vivo
How it was run: (§3)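 Pharmacokinetics in mouse after a single intravenous dose of 1 mg/kg.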

Plasmodium falciparum [8] = experiment: Ratio of IC50 for pyrimethamine-resistant Plasmodium falciparum TC08 infected in red blood cells to IC50 for wild type Plasmodium falciparum 3D7A infected in red blood cells; format: functional
[9] = Ratio of IC50 for chloroquine/pyrimethamine-resistant Plasmodium falciparum Dd2 infected in red blood cells to IC50 for wild type Plasmodium falciparum 3D7A infected in red blood cells; format: functional
[10] = Ratio of IC50 for Plasmodium falciparum HB3 infected in red blood cells to IC50 for wild type Plasmodium falciparum 3D7A infected in red blood cells; format: functional
Plasmodium falciparum [11] = experiment: Antimalarial activity against Plasmodium falciparum 3D7 0087/N9 infected in po dosed mouse assessed as average daily exposure in whole blood required to reduce parasitemia administered 3 days post infection dosed once a day for four consecutive days measured 7 days post dose; format: functional, organism-based
Plasmodium falciparum [12] = experiment: Ratio of IC50 for chloroquine-resistant Plasmodium falciparum T9/94 infected in red blood cells to IC50 for wild type Plasmodium falciparum 3D7A infected in red blood cells; format: functional
Plasmodium falciparum [13] = experiment: Ratio of IC50 for chloroquine/pyrimethamine/atovaquone-resistant Plasmodium falciparum Tm90C2B infected in red blood cells to IC50 for wild type Plasmodium falciparum 3D7A infected in red blood cells; format: functional
Plasmodium falciparum [14] = experiment: Ratio of IC50 for chloroquine/atovaquone/cycloguanil-resistant Plasmodium falciparum FCR3 infected in red blood cells to IC50 for wild type Plasmodium falciparum 3D7A infected in red blood cells; format: functional
Plasmodium falciparum [15] = experiment: Ratio of IC50 for chloroquine/pyrimethamine-resistant Plasmodium falciparum Tm90C2A infected in red blood cells to IC50 for wild type Plasmodium falciparum 3D7A infected in red blood cells; format: functional
Plasmodium falciparum [16] = experiment: Ratio of IC50 for chloroquine/pyrimethamine-resistant Plasmodium falciparum V1/S infected in red blood cells to IC50 for wild type Plasmodium falciparum 3D7A infected in red blood cells; format: functional
[17] = Volume of distribution at steady state in CD1 mouse at 1 mg/kg, iv measured up to 24 hrs post dose by LC-MS/MS analysis; format: ADME, organism-based; details: in vivo, read-out: Vdss; how it was run: as §3
Plasma [18] = experiment: Drug level in Swiss CD1 mouse plasma treated with 5-([3,4'-Bipyridin]-2'-yl)-N-(4-(pyrrolidin-1-ylmethyl)phenyl)-1,3,4-oxadiazol-2-amine at 500 mg/kg, po by HPLC analysis; format: ADME, organism-based; details: in vivo; how it was run: as §2
HepG2 = experiment: Cytotoxicity against human HepG2 cells at 25 uM; format: cell-based; details: hepg2, 25 µM
How it was run: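 HepG2 cells exposed to compound at 25 μM to assess mammalian cytotoxicity.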

Plasmodium falciparum [19] = experiment: Antimalarial activity against Plasmodium falciparum 3D7 0087/N9 infected in SCID mouse assessed as reduction in parasitemia at 120 mg/kg, po administered 3 days post infection dosed once a day for four consecutive days relative to control; format: functional; set-up: scale not given: the % may be the effect or the level left; how it was run: as §1
[20] = Ratio of TC50 for human HepG2 to IC50 for antiplasmodial activity against Plasmodium falciparum 3D7A infected in red blood cells
How it was run: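 Denominator is the asexual P. falciparum 3D7A IC50 from a [3H]hypoxanthine incorporation assay, using two or three independent biological replicates. Numerator is the 50% toxicity value in HepG2 cells, expressed as Tox50/Pf 3D7 IC50.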

Plasma [21] = experiment: Drug metabolism in Swiss CD1 mouse assessed as 2-([3,4'-Bipyridine]-2'-carbonyl)-N-(4-(pyrrolidin-1-ylmethyl)-phenyl)hydrazinecarboxamide in plasma at 300 to 500 mg/kg, po by HPLC analysis; format: ADME, organism-based; details: in vivo; how it was run: as §2
[22] = Chemical stability of compound in SGF media at pH 1.6 after 24 hrs; format: physicochemical; details: simulated gi fluid, pH 1.6, 24 h
How it was run: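 Stability in simulated gastric fluid at pH 1.6, held at 37 °C for up to 24 h; checked for degradation products.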

Mus musculus [23] = experiment: Toxicity in Swiss CD1 mouse assessed as effect on body weight evolution at 300 to 500 mg/kg, po measured up to 24 hrs post dose by Irwin test; format: organism-based; details: in vivo
How it was run: (§4)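 Female Swiss CD-1 mice given oral doses of 300 and 500 mg/kg; in-life observations, body weight evolution, relative organ weight, hematology and clinical chemistry recorded; plasma exposure measured at the highest dose; two independent experiments.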

Mus musculus [24] = experiment: Toxicity in Swiss CD1 mouse assessed as passivity at 500 mg/kg, po measured up to 24 hrs post dose by Irwin test; format: organism-based; details: in vivo
[25] = AUC in Swiss CD1 mouse plasma at 500 mg/kg, po; format: ADME, organism-based; how it was run: as §4
[26] = Lipophilicity, log D of compound at pH 7.4 by chromatographic method; format: physicochemical; details: buffer
[27] = Ratio of IC50 for chloroquine-resistant Plasmodium falciparum 2B12 infected in red blood cells to IC50 for wild type Plasmodium falciparum […] infected in red blood cells; format: functional
Mus musculus [28] = experiment: Toxicity in Swiss CD1 mouse assessed as effect on in life observation at 300 to 500 mg/kg, po measured up to 24 hrs post dose by Irwin test; format: organism-based; details: in vivo; how it was run: as §4
Mus musculus [29] = experiment: Toxicity in Swiss CD1 mouse assessed as effect on organ weight at 300 to 500 mg/kg, po measured up to 24 hrs post dose by Irwin test; format: organism-based; details: in vivo; how it was run: as §4

CN1CCc2ncc(Nc3nnc(-c4cc(-c5cccnc5)cc(C(F)(F)F)c4)o3)cc2C1
IC50 (Plasmodium falciparum [1]): 30 nM
solubility [2]: 68 µg/mL (≈ 150 µM)
Activity (Plasmodium falciparum [3]): inactive

Clc1cccc(Nc2nnc(-c3cccc(-c4cccnc4)c3)o2)c1
IC50 (Plasmodium falciparum [1]): 5530 nM
intrinsic clearance (Liver): 3.7 mL/min/g

O=C(NNC(=O)c1cc(-c2cccnc2)cc(C(F)(F)F)c1)Nc1ccc(CN2CCCC2)cc1
Drug metabolism (Plasma [4]): Metabolite_Detected

CN1CCCc2ccc(Nc3nnc(-c4cccc(-c5cccnc5)c4)o3)cc2C1
IC50 (Plasmodium falciparum [1]): 660 nM
intrinsic clearance (Liver): 9.3 mL/min/g

CN1CCc2ccc(Nc3nnc(-c4cccc(-c5cccnc5)c4)o3)cc2C1
IC50 (Plasmodium falciparum [1]): 100 nM
intrinsic clearance (Liver): 1.8 mL/min/g

CN1CCc2ccc(Nc3nnc(-c4cc(-c5cccnc5)cc(C(F)(F)F)c4)o3)cc2C1
ED90 (Plasmodium falciparum [5]): 9.3 mg/kg
IC50 (Plasmodium falciparum [1]): 20 nM
bioavailability [6]: 90%
clearance [7]: 42 to 43 mL/min/kg
Ratio IC50 (Plasmodium falciparum [8]): 1
solubility [2]: 1.2 µg/mL (≈ 2.66 µM)
Ratio IC50 [9]: 1
Ratio IC50 [10]: 1
AUCED90 (Plasmodium falciparum [11]): 2.2 µg.hr/ml/day
Ratio IC50 (Plasmodium falciparum [12]): 1
intrinsic clearance (Liver): 0.9 mL/min/g
Ratio IC50 (Plasmodium falciparum [13]): 1
Ratio IC50 (Plasmodium falciparum [14]): 1
Ratio IC50 (Plasmodium falciparum [15]): 1
Ratio IC50 (Plasmodium falciparum [16]): 1
Vd [17]: 3.5 L/kg

CN1CCc2ccc(Nc3nnc(-c4cc(F)cc(-c5cccnc5)c4)o3)cc2C1
IC50 (Plasmodium falciparum [1]): 50 nM
intrinsic clearance (Liver): < 0.5 mL/min/g

CN1CCc2ccc(Nc3nnc(-c4cccc(-c5cccnc5)c4)o3)nc2C1
IC50 (Plasmodium falciparum [1]): 130 nM

O=C(O)c1cc(-c2cccnc2)ccn1
Drug metabolism (Plasma [18]): Metabolite_Detected

CN1CCOc2ccc(Nc3nnc(-c4cccc(-c5cccnc5)c4)o3)cc2C1
ED90 (Plasmodium falciparum [5]): > 120 mg/kg
IC50 (Plasmodium falciparum [1]): 70 nM
bioavailability [6]: 26.6%
Ratio IC50 (Plasmodium falciparum [8]): 1
Activity (HepG2): Non-Toxic
Ratio IC50 [9]: 1
Ratio IC50 [10]: 1
Ratio IC50 (Plasmodium falciparum [12]): 1
intrinsic clearance (Liver): 13.7 mL/min/g
Ratio IC50 (Plasmodium falciparum [13]): 1
Activity (Plasmodium falciparum [19]): 81%
Ratio IC50 (Plasmodium falciparum [14]): 1
Ratio [20]: >100
Ratio IC50 (Plasmodium falciparum [15]): 1
Ratio IC50 (Plasmodium falciparum [16]): 1
Vd [17]: 2.6 L/kg

CN1CCc2ccc(Nc3nnc(-c4ccc(F)c(-c5cccnc5)c4)o3)cc2C1
IC50 (Plasmodium falciparum [1]): 480 nM
intrinsic clearance (Liver): 2.2 mL/min/g

c1cncc(-c2ccnc(-c3nnc(Nc4ccc(CN5CCCC5)cc4)o3)c2)c1
ED90 (Plasmodium falciparum [5]): 12.4 mg/kg
IC50 (Plasmodium falciparum [1]): 20 nM
solubility [2]: > 1000 µg/mL
Drug metabolism (Plasma [21]): Metabolite_Detected
Ratio IC50 [9]: 1
Stability [22]: Stable
Activity (Mus musculus [23]): Non-Toxic
Activity (Mus musculus [24]): Toxic
Ratio IC50 (Plasmodium falciparum [13]): 1
Ratio [20]: >1000
AUC [25]: 68900 ng·h/mL
chromatographic logD [26]: 1.3
Ratio IC50 [27]: 1
Activity (Mus musculus [28]): Non-Toxic
Ratio IC50 (Plasmodium falciparum [16]): 1
Activity (Mus musculus [29]): Non-Toxic

CN1CCc2ccc(Nc3nnc(-c4cc(OC(F)(F)F)cc(-c5cccnc5)c4)o3)cc2C1
IC50 (Plasmodium falciparum [1]): 220 nM
intrinsic clearance (Liver): < 0.5 mL/min/g

CN(C)Cc1ccc(Nc2nnc(-c3cc(-c4cccnc4)cc(C(F)(F)F)c3)o2)cn1
IC50 (Plasmodium falciparum [1]): 90 nM
chromatographic logD [26]: 2.9
